Compounds with a hit are over-represented: about 2.6% of the library has one in this group of screens.
PAD4 inh – inhibitors of human PAD4; recombinant PAD4, RCA probe fluorescence polarization; inhibition, % at 6.36 µM; hit rate 0.41% among 330,000; AID 485272; Q9UM07;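 active means percent inhibition above a cutoff equal to the mean of all tested compounds plus 3 SD, cut at about 15% in these data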;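 further: 0% = PAD4 with RCA probe and DMSO and 100% = probe without PAD4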
GSTO1 inh – blocks human GSTO1 in RBBP9 counter-screen; recombinant GSTO1, activity-based probe fluorescence polarization; inhibition, % at 5.96 µM; AID 1974; P78417; hit rate 1.1% among 300,000;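 active means inhibition above the campaign mean inhibition plus 3 SD, cut at about 35% in these data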;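 further: 0% = GSTO1-1 with DMSO and 100% = wells lacking GSTO1-1 enzyme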
Target sequence (P78417 whole entry, looked up): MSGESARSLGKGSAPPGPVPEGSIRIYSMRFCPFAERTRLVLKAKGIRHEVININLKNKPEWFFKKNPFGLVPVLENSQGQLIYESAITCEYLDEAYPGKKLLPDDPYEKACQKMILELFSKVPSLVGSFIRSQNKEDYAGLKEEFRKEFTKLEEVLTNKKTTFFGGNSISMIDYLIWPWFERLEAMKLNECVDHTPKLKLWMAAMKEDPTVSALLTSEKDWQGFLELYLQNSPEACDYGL
PRMT1 inh – blocks human protein arginine methyltransferase 1; Q99873; hit rate 1.3% among 370,000; inhibition, % at 2.79 µM; recombinant PRMT1, activity-based probe fluorescence polarization;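 active means inhibition above about 21% made by adding two undisclosed values, limit read from the data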
TDP2 inh – blocks human TDP2 phosphodiesterase activity | hit rate 0.34% among 370,000 | inhibition, % at 12.8 µM | O95551 | AID 720702 | recombinant TDP2, T5PNP hydrolysis, p-nitrophenol absorbance 415 nm;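 active means inhibition above the mean of all tested compounds plus 3 SD, set per campaign, cut at about 25% in these data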;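 further: 0% = DMSO with enzyme and 100% = buffer with substrate but no TDP2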
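Read-out basis: percent inhibition. System: recombinant human TDP2. Buffer or medium: Mg2+-containing Tris-HCl buffer, pH 7.5. Repeats: single replicate. Timing: reaction 2 h, 37 °C. Benchmarks: high control without enzyme, low control DMSO plus TDP2. Probe or stimulus: 5 mM T5PNP. Doses: 12.8 µM only. Measured by: epi absorbance of p-nitrophenol freed from T5PNP by hydrolysis.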
Apaf-1 inh – inhibitors of human Apaf-1 apoptosome; hit rate 0.71% among 330,000; inhibition, % at 20 µM; reconstituted apoptosome caspase-3 activity, DEVD-Rh110 fluorescence; AID 489030; active means inhibition of at least 40% at 20 µM;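 further: plate controls were DMSO wells for no effect and DEVD-CHO caspase inhibitor wells for full effect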
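Material: reconstituted apoptosome with Apaf-1, cytochrome c, caspase-9, procaspase-3, dATP / Buffer or medium: pH 7.5 Hepes buffer with CHAPS, BSA, DTT / Also added: cytochrome c with DEVD-Rh110 / Schedule: compound with Apaf-1, dATP, procaspase-3 30 min, then 50 min reaction, room temperature / Technique: rhodamine 110 fluorescence at Ex 480/Em 540 nm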
GSTO1 confirm – confirmation of human GSTO1 inhibitors. shares compounds with GSTO1 inh. hit rate 54% among 2,400. recombinant GSTO1, probe fluorescence polarization. inhibition, % at 5.96 µM;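 active means inhibition above the primary screen's cutoff, its mean inhibition plus 3 SD, cut at about 35% in these data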;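 further: loss of polarization as inhibitors block binding of rhodamine sulfonate ester activity probe; 0% = GSTO1 with DMSO and 100% = wells lacking GSTO1 enzyme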
GSTO1 recomb ABPP – GSTO1 (human) inhibition by gel ABPP. shares compounds with GSTO1 inh. recombinant GSTO1, gel ABPP SE-Rh probe fluorescence. inhibition, % at 1 µM. hit rate 30% among 130. AID 463110;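 active means inhibition of the enzyme GSTO1 above about 75%, limit read from the data; inactive means inhibition below that limit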
The depositor's hits bear a star; . = no result shown.

SMILES	PAD4 inh	GSTO1 inh	PRMT1 inh	TDP2 inh	Apaf-1 inh	others
Cc1cccc(NC(=O)[C@@H](NC(=O)N2C[C@H]3C[C@@H](C2)c2cccc(=O)n2C3)C(C)C)c1	1	-7	-4	6	-6
COc1ccc(C2SCC(=O)Nc3c2c(C)nn3-c2ccccc2)cc1 (stereo not drawn)	-1	-5	23*	3	16
O=C1C2CC(CN3CCCCC23)C2CCCCN12 (stereo not drawn)	.	.	1	-4	.
COC(=O)C1C(O)C(C)C(O)C(C)/C=C\C=C(/C)C(=O)Nc2c(C)c(OC(C)=O)c3c(c2O)C(=O)C(C)=C2OCOC(=C23)/C(C)=C/C(C)(O)C(O)C(C)C1O (stereo not drawn)	-9	69*	5	15	16
O=C(O)C(O)(c1ccc(Cl)cc1)C1(O)CCCC1 (stereo not drawn)	.	.	-4	-8	.
COc1cccc(N2C(=O)NC(=O)/C(=C/c3ccc([N+](=O)[O-])s3)C2=O)c1	-7	44*	19	-1	11	GSTO1 confirm=36*
Clc1ccc(C[n+]2c(-c3ccccc3)cc(-c3ccccc3)cc2-c2ccccc2)cc1	0	2	1	2	52*
Cc1cc(NC(=O)CCl)on1	2	73*	5	-3	-4	GSTO1 confirm=99*
Cc1ccc(CC2C(=O)N(C)C(=O)N(C)C2=O)s1	0	-1	21*	8	-1
NC(=O)Cn1cc(C=C2C(=O)NC(=O)NC2=O)c2ccccc21	.	.	1	17	2
CCOC(=O)C(NC(=O)CCl)(Nc1ccc(C(O)(C(=O)OCC)C(F)(F)F)cc1)C(F)(F)F (stereo not drawn)	0	53*	2	1	11	GSTO1 confirm=74*
CCOC(=O)c1c(C)n(Cc2ccccc2)c2ccc(O)cc12	-3	5	1	-6	5
COc1ccc2ccccc2c1CNCCc1ccccc1	-2	-1	1	-8	-11
COC(=O)C1=C(c2ccc(-c3ccccc3)c(F)c2)C[C@@H]2CC[C@H]1N2C(=O)NC1CCCCC1	-1	.	-4	2	30
CCN(CC)c1ccc(N=Cc2c(O)[nH]c(=O)[nH]c2=O)cc1	26*	56*	31*	8	4	GSTO1 confirm=1
Cc1ccccc1N1C(=O)NC(=O)/C(=C\c2ccc3c(c2)CCCN3Cc2ccccc2)C1=O	-1	14	-1	-1	14
Cc1nc(Cl)sc1C(=O)Nc1ccc2ccccc2c1	2	55*	-1	5	-2	GSTO1 confirm=54*
Cc1ccccc1CCC[C@H](CC1CCCCC1)CN(C)C(=O)Oc1ccccc1	.	.	0	15	.
Cc1cc(C)cc(N2C(=O)NC(=O)/C(=C\c3cccn3-c3ccc(Cl)cc3)C2=O)c1	-11	2	3	1	32
CCN(CC)c1ccc(/C=C/[N+](=O)[O-])cc1	3	36*	-19	12	2
COP(=O)(OC)C(NC(=O)/C=C/c1ccccc1)C(Cl)(Cl)Cl (stereo not drawn)	-5	39*	0	-7	-3	GSTO1 confirm=69*
C=CCN1CCc2cccc3c2[C@H]1Cc1ccc(O)c(O)c1-3	-6	87*	40*	-21	20	GSTO1 confirm=17
C1=C(c2ccccc2)CCNC1	3	9	-4	-8	-6
C[C@]12CCC3C(CC[C@H]4C[C@@H](O)CC[C@]34C)C1C[C@@H](N)[C@@H]2O (stereo partly drawn)	-1	.	-5	5	4
CN1C(=O)C(=Cc2ccc(OCC(=O)Nc3ccccc3)cc2)C(=O)N(C)C1=O	-8	7	.	.	7
CC(C)CCOC(=O)c1c(N)n(CC2CCCO2)c2nc3ccccc3nc12 (stereo not drawn)	1	53*	0	-6	24	GSTO1 confirm=-2
Cn1ccc(NC(=O)CCl)n1	-2	62*	0	10	-11	GSTO1 confirm=85*
COC(=O)C12CCc3cc(OC)ccc3C1=CC(=O)C2 (stereo not drawn)	.	.	0	-5	.
CC(C)[C@@]1(NC(=O)[C@@H]2C[C@@H]3c4cccc5[nH]cc(c45)C[C@H]3N(C)C2)O[C@@]2(O)[C@@H]3CCCN3C(=O)[C@H](Cc3ccccc3)N2C1=O	0	-3	15	-4	23
Cc1ccc(S(=O)(=O)N2CC2(C)CCl)cc1 (stereo not drawn)	-4	44*	-4	-18	-21	GSTO1 confirm=67*;GSTO1 recomb ABPP=11

From PubChem BioAssay
